Sampled rows, rich in hits. Any-hit rate of the full collection: about 3.5%.
MrgX1 ag: human MrgX1 receptor agonism, primary screen | Q96LB2 | MrgX1-HEK293 cells, Fluo-4 calcium fluorescence, agonist mode; active compounds read high | B-score at 10 µM | actives 0.44% (n = 310,000);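 active means calcium response B-score plate-corrected fluorescence ratio at least 3 library SD, with starting fluorescence B-score inside 5 SD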
Target sequence (Q96LB2 whole entry, looked up): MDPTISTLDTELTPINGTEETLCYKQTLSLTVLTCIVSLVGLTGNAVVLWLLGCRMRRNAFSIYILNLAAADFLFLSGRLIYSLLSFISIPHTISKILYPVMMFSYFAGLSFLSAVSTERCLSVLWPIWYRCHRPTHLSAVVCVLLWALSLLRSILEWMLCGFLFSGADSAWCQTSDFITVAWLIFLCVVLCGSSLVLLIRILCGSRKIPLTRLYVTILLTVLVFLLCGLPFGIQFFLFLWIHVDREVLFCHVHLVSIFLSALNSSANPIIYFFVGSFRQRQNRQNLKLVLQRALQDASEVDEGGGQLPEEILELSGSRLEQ
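Material: MrgX1-expressing HEK293 cells; input: 15,000 cells per well; doses: test compound given as first of three sequential additions; schedule: overnight plating before 1 h dye loading; technique: Fluo-4 NW calcium-flux fluorescence, kinetic read; evaluation: baseline-normalised fluorescence change ratio, B-scored; control set: plate-wise positive and negative controls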
RGS4 inh: human RGS4 inhibition | P49798 | B-score at 10 µM | HEK293 M3R/RGS4 inducible, Fluo-4 calcium flux; active compounds read high; triggered by carbachol at its EC20 | actives 0.45% (n = 310,000);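 active means B-score, a plate-corrected calcium signal, over three deviations above library mean, with baseline fluorescence within five deviations of library mean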;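 further: RGS4 expression induced by doxycycline in cells with stable M3 receptor; B-score is computed from the integrated fluorescence ratio over baseline after carbachol; higher B-score means a larger calcium signal and so more RGS4 inhibition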
Target sequence (P49798 whole entry, looked up): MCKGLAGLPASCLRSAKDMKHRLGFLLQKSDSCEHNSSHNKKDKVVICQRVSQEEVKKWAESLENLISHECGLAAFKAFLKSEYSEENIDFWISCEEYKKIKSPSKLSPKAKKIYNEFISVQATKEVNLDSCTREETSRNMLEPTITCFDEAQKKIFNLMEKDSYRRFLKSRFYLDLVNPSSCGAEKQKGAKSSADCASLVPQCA
MrgX1 antag: blocks BAM8-22 activation of human MrgX1 receptor; Q96LB2; MRGX1-HEK293 calcium flux, Fluo-4, BAM8-22 antagonism; active compounds read low; B-score at 10 µM; actives 1.3% (n = 310,000);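 active means calcium-response B-score plate-corrected more than 3 library SD below zero, starting fluorescence within 5 deviations, no agonist response on first addition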;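 further: peak minus trough fluorescence over baseline after final BAM8-22 challenge near maximal dose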
MrgX1 allo act: human MrgX1 positive allosteric modulation, primary screen | Q96LB2 | MrgX1-HEK293, Fluo-4 calcium flux, FDSS; active compounds read high | B-score at 10 µM | actives 0.63% (n = 310,000) | AID 588675;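 active means plate-corrected calcium response at least 3 library SD above typical, normal starting fluorescence, not activating the receptor alone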;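 further: compound read alongside a low EC10 to EC30 dose of BAM8-22 agonist; peak minus trough fluorescence over baseline measured at the second addition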
RGS4 act: potentiators or activators of RGS4. HEK293 M3R/inducible RGS4, carbachol calcium flux Fluo4; active compounds read low. actives 0.92% (n = 310,000). B-score at 10 µM;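 active means B-score of the integrated calcium signal more than 4 SD below the library mean, with starting fluorescence not abnormally high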;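 further: negative B-score means reduced calcium response which marks RGS4 activation or potentiation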
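test system = M3R-expressing HEK293 line, RGS4 induced by doxycycline | probe or stimulus = carbachol at ECmax as muscarinic agonist stimulus | timing = dye loading 30 min 37 °C, buffer rest 30 min RT | signal = calcium dye Fluo4 fluorescence | evaluation = B score from integrated fluorescence ratio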
Of the large screens only hits and unclear results are named; the others gave an inactive call.

O=C(N/N=C/c1cccc2nccnc12)c1ccncc1	RGS4 act -8.3
Cc1cccc(C(=O)N[C@H](C(=O)Nc2nc(C)cs2)C(C)C)c1	none
CCc1cccc(NC(=O)Cn2c(=O)c3cccn3c3ccccc32)c1	none
Cc1cccc(N2CCN(c3ccc4cc(S(=O)(=O)N5CCCCC5)ccc4n3)CC2)c1C	none
CCN1CCc2nc3sc(C(=O)N4CCc5ccccc5C4)c(N)c3cc2C1	none
CC(OC(=O)/C(C#N)=C/c1ccc(N(C)C)cc1)C(=O)N(C)c1ccccc1 (configuration not stated)	RGS4 act -7.2
COc1ccc(C(=O)Cc2cc(OC)c(OC)cc2C(=O)c2ccccc2F)cc1OC	none
Cc1cc(C(=O)NNc2ccccc2F)no1	RGS4 act -7.7
CCOC(=O)/C(C#N)=C/c1cc2cc(C)c(C)cc2nc1Cl	none
O=C(Cn1ncc2c3ccccc3n(Cc3ccccc3)c2c1=O)NCCCN1CCCC1=O	MrgX1 antag -8.1
Cc1cccn2c(=O)c(/C=C(\C#N)C(N)=O)c(N3CCN(Cc4ccc5c(c4)OCO5)CC3)nc12	RGS4 act -8.46
CCOC(=O)COc1ccc(S(=O)(=O)Nc2ccc3c(c2)OCO3)cc1	RGS4 act -8.48
CCCSc1nnc(CSc2nc(C)cc(C)n2)n1C	none
COc1ccc(CN=CC2=C(O)CNC2=O)cc1	none
O=C(Nc1ccc(Cl)cc1)Nc1ccc2c(c1)N1CCN=C1S2	MrgX1 antag -5.2
O=C(CN1CCN(C/C=C/c2ccccc2)CC1)NC(=O)NC1CCCCC1	RGS4 act -7
O=C(/C=C/c1c(F)cccc1Cl)N1CCc2ccccc2C1	none
CSc1cccc(NC(=O)/C=C/c2ccco2)c1	MrgX1 allo act 6.54
Cc1c(C)c(C)c(CO/N=C/c2cccs2)c(C)c1C	MrgX1 allo act 8.2
Cc1ccc(OCC(=O)O/N=C(\N)c2ccncc2)c(C)c1	none
COc1ccc(Br)c(C(=O)NC2CCCC2)c1	none
CC1CCCCN1CC(=O)Nc1ccc2c(c1)OC(F)(F)O2 (configuration not stated)	none
CC1CCC(C(C)C)C(OC(=O)C[n+]2cc(-c3ccc(Cl)cc3)n3c2CCC3)C1 (configuration not stated)	MrgX1 antag -7
Cc1nn(CC(=O)N2CCN(Cc3ccccc3)CC2)c(=O)c2ccccc12	MrgX1 allo act 6.9
Cc1nc2ccccc2c(=O)n1-c1cccc(NC(=O)c2cccs2)c1	none
CCOc1ccc(NC(=O)CN(c2ccc([N+](=O)[O-])cc2)S(=O)(=O)c2ccccc2)cc1	MrgX1 antag -5.36
COc1ccc(NC(=O)C/C(C)=N/NC(=O)C(=O)NC2CCCCC2)c(OC)c1	MrgX1 allo act 9.2
Cc1cc(C)c(S(=O)(=O)N2CCCC(C(=O)NCc3ccncc3)C2)c(C)c1 (configuration not stated)	none
Cc1ccccc1CN(CC(=O)Nc1cccc([N+](=O)[O-])c1)S(=O)(=O)c1ccc(Cl)cc1	RGS4 act -7.2
O=S(=O)(Nc1nc2ccccc2nc1Cl)c1ccc(Br)cc1	none
CCC1(c2ccccc2)NC(=O)N(CC(=O)Nc2ccc(S(=O)(=O)Nc3ncccn3)cc2)C1=O (configuration not stated)	none
CCN(CCn1cccn1)C(=O)CC1C(=O)NCCN1Cc1ccc(F)cc1 (configuration not stated)	MrgX1 ag 29
O=C(NCc1csc2ccccc12)Nc1cc(Cl)cc(Cl)c1	MrgX1 antag -4.6
Cc1ccc(S(=O)(=O)/N=C(\Nc2cc(C)on2)c2ccc(Cl)cc2)cc1	none
Cc1ccc(Nc2nc(N)nc(CN3CCN(C)CC3)n2)cc1	RGS4 act -7.2
Cc1onc(-c2ccc(Cl)cc2Cl)c1-c1csc(COc2ccccc2)n1	RGS4 act -7.3
COc1ccc(Cl)cc1NC(=O)NCc1ccccn1	none
CCOc1cc(N)c(Cl)cc1C(=O)NCC1CN(Cc2ccc(F)cc2)CCO1 (configuration not stated)	MrgX1 antag -8.6
CCN(CC)CC#CCOC(=O)C(O)(c1ccccc1)C1CCCCC1 (configuration not stated)	RGS4 act -7.02
CN1CC=C2C(C#N)=C(N)C(C#N)(C#N)C(Cc3ccccc3)C2C1 (configuration not stated)	MrgX1 ag 36
CN(Cc1ccc(F)cc1)C(=O)c1sccc1-c1ccccc1	RGS4 act -7.19
CN(C)CCCN(Cc1ccccc1)C(=S)Nc1ccc(SC(F)F)cc1	RGS4 act -7.3
CC(C)Cc1ccc(C(C)C(=O)OCC(=O)c2c[nH]c3ccccc23)cc1 (configuration not stated)	RGS4 act -7.3
COc1cc(NC(=O)NCC2CCN(Cc3ccccc3C)CC2)cc(OC)c1OC	RGS4 act -7
C/C(=N\NC(=S)NCc1ccccc1)c1ccccc1	none
Cc1ccnc(NS(=O)(=O)c2ccc(NC(=O)Cc3ccccc3)cc2)n1	none
Clc1ccc(-c2nnc(Sc3nc4ccccc4o3)c3ccccc23)cc1	none
O=S(=O)(N/N=C1/CC(c2ccccc2)Oc2ccccc21)c1ccc(Br)cc1 (configuration not stated)	MrgX1 antag -6.7
CCOc1ccc(NC(=O)CN(C)C(=O)CCNC(=O)c2ccc(Br)cc2)cc1OCC	none
COc1cc(N)ccc1NC(=O)c1cc2ccccc2o1	none
CC1(C)Cc2c(cnn2-c2ccccc2)C(NC(=O)c2ccc[n+]([O-])c2)C1 (configuration not stated)	none
COC(=O)CNC(=O)Cn1nc(C)c([N+](=O)[O-])c1C	MrgX1 allo act 12
COc1ccc(NS(=O)(=O)c2cccc(C(=O)NCC(c3ccc(OC)cc3)N3CCOCC3)c2)cc1 (configuration not stated)	MrgX1 antag -4.7
CC(=O)c1ccc(NC(=S)NC(=O)/C=C/c2ccco2)cc1	none
Cc1ccc(Cl)cc1N1CCN(C(=O)CSc2nnc3n2C(C)(C)Cc2ccccc2-3)CC1	MrgX1 antag -9.5, RGS4 act -7
CCN(CC(=O)NCc1cccs1)C(=O)c1ccc(OC)c(OC)c1	none
O=C(O)CSCC(=O)N(Cc1ccccc1)c1nc(-c2ccccc2)c(-c2ccccc2)s1	MrgX1 antag -4.66
Nc1ccc(Oc2cccc(Oc3ccc(N)cc3)c2)cc1	none
CN1CCN(C(=O)/C=C/c2ccc([N+](=O)[O-])o2)CC1	none (no result: MrgX1 ag, MrgX1 antag, MrgX1 allo act)
CN1C(=O)/C(=C/c2ccccc2OCc2ccccc2)NC1=S	none
Cc1ccc(C)c(S(=O)(=O)C(C#N)c2nc3ccccc3nc2N2CCCC2)c1 (configuration not stated)	none
O=C(CCN1CCCCCC1)c1ccccc1	MrgX1 ag 31 (no result: RGS4 inh, RGS4 act)
